This note sets out measurements from ChEMBL document CHEMBL1156503, “Long-acting kappa opioid antagonists disrupt receptor signaling and produce noncompetitive effects by activating c-Jun N-terminal kinase” (J Biol Chem, 2007).

Experiment [1] concerns Mus musculus. Nature of the experiment: Inhibition of U50488-induced analgesic activity against C57BL/6 mouse assessed as tail withdrawal latency at 10 mg/kg, ip. On the set-up: dose 10 mg/kg. The experiment is classed as functional, organism-based. The method, boiled down: (§1)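 Male C57Bl/6 mice, 20–30 g. Single 10 mg/kg i.p. dose or saline. At set days, U50,488 15 mg/kg i.p. was given and tail-withdrawal latency from 52 ± 1 °C water measured 30 min later, 15 s cut-off. One-way ANOVA with Bonferroni post hoc test.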

The test system of experiment [2] is Mus musculus. Put plainly: Inhibition of U50488-induced analgesic activity against C57BL/6 mouse assessed as tail withdrawal latency at 10 mg/kg, ip after 2 days. The experiment is classed as functional, organism-based. On the set-up: dose 10 mg/kg. The method in brief: as §1
For experiment [3], the target named is T1, c-Jun N-terminal kinase, JNK (Homo sapiens, UniProt P45983+P53779+P45984). Nature of the experiment: Increase of JNK phosphorylation in U50488 treated HEK293 cells expressing GFP tagged kappa opioid receptor. The experiment is classed as cell-based. The method in brief: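 KOR-GFP HEK293 cells under G418, serum-starved 18 h, then concentration series for 1 h at 37 °C. Lysate (40 μg protein) immunoblotted for phospho-JNK, p54 and p46 summed, normalised to basal (100%). EC50 from nonlinear regression; n = 3–5 separate cultures.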

Experiment [4] addresses T1, c-Jun N-terminal kinase, JNK. Nature of the experiment: Increase of JNK phosphorylation in U50488 treated HEK293 cells expressing GFP tagged kappa opioid receptor relative to U50,488. It is filed as cell-based.
The target is the same in experiment [5]. Put plainly: Increase of U50488-induced JNK phosphorylation in untransfected HEK293 cells at 50 uM after 15 mins. The experiment is classed as cell-based.
The target is the same in experiment [6]. Put plainly: Increase of JNK phosphorylation in U50488 treated untransfected HEK293 cells at 100 uM after 15 mins. The experiment is classed as cell-based.
The target is the same in experiment [7]. Put plainly: Increase of JNK phosphorylation in U50488 treated untransfected HEK293 cells at 10 uM after 1 hr. The experiment is classed as cell-based. The method in brief:
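Untransfected HEK293 cells grown without G418, serum-starved 18 h, then ligand 10 μM for 1 h at 37 °C. Phospho-JNK immunoblot quantified as % of basal untreated control, n = 3–7.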

Experiment [8] concerns Mus musculus. Put plainly: Inhibition of U50488-induced analgesic activity against C57BL/6 mouse assessed as tail withdrawal latency at 10 mg/kg, ip upto 21 days. It is filed as functional, organism-based. On the set-up: dose 10 mg/kg. The method, boiled down: as §1
The test system of experiment [9] is Mus musculus. Put plainly: Effect on U50488-induced analgesic activity in C57BL/6 mouse assessed as tail withdrawal latency at 10 mg/kg, ip. The experiment is classed as functional, organism-based. On the set-up: dose 10 mg/kg. The method in brief: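 Male mice, 20–30 g, 8–12 weeks old, got a single ip injection in saline (control: saline). At set times from 24 h to 28 days afterward, they were challenged with U50,488 15 mg/kg ip. Tail-withdrawal latency from 52 ± 1 °C water was read 30 min later, with a 15 s cut-off. Groups were compared with saline by one-way ANOVA and Bonferroni.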

In experiment [10] the test system is Mus musculus. Nature of the experiment: Inhibition of U50488-induced analgesic activity against C57BL/6 mouse assessed as tail withdrawal latency at 10 mg/kg, ip for 14 days. The experiment is classed as functional, organism-based. On the set-up: dose 10 mg/kg. The method in brief: as §1
Experiment [11] addresses T1, c-Jun N-terminal kinase, JNK. Put plainly: Increase in JNK phosphorylation in pertussis toxin treated HEK293 cells expressing GFP tagged kappa opioid receptor at 10 uM after 1 hr. The experiment is classed as cell-based. The method in brief: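 KOR-GFP HEK293 cells serum-starved, pretreated with pertussis toxin 200 ng/ml for 18 h at 37 °C, then ligand 10 μM for 1 h at 37 °C. Phospho-JNK p54/p46 read by infrared immunoblot with β-actin loading control. Expressed as % basal, n = 3–4; Student's t test.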

Experiment [12] deals with Mus musculus. Put plainly: Reversal of inhibition of U50488-induced analgesic activity against C57BL/6 mouse assessed as tail withdrawal latency at 10 mg/kg, ip after 8 days in presence of SP600125. It is filed as functional, organism-based. On the set-up: dose 10 mg/kg. The method, boiled down: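 Wild-type mice given SP600125 30 mg/kg i.p. (vehicle 5% […]/20% Cremophor EL/75% saline) 24 h and 30 min before 10 mg/kg i.p. test drug. Day 7–8: U50,488 25 mg/kg i.p. challenge, then tail-flick latency in 52 °C water, 15 s cut-off.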

Experiment [13] has as its system Mus musculus. Nature of the experiment: Increase of JNK phosphorylation in mouse striatum at 10 mg/kg, ip after 1 hr. It is filed as organism-based. On the set-up: dose 10 mg/kg. The method, boiled down:
(§2)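 C57Bl/6 mice (wild type; KOR−/− as control) given 10 mg/kg i.p. Spinal cord and striatum dissected 60 min later and Dounce-homogenised in lysis buffer with phosphatase and protease inhibitors. Phospho-JNK immunoblot expressed as % of basal untreated control.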

For experiment [14], the system named is Mus musculus. Put plainly: Increase of JNK phosphorylation in mouse spinal cord at 10 mg/kg, ip after 1 hr. The experiment is classed as organism-based. On the set-up: dose 10 mg/kg. The method, boiled down:
as §2

Experiment [15] deals with Mus musculus. Put plainly: Inhibition of U50488-induced analgesic activity against C57BL/6 mouse assessed as tail withdrawal latency at 10 mg/kg, ip after 28 days. It is filed as functional, organism-based. On the set-up: dose 10 mg/kg. The method in brief:
as §1

Experiment [16] deals with Kappa-type opioid receptor (Mus musculus, UniProt P33534). Nature of the experiment: Displacement of [3H]U69,593 from kappa opioid receptor in mouse brain tissue. (In a radioligand displacement assay an active substance lowers the binding of a labelled ligand.)

The source made the active and inactive calls.

Chain of Kappa-type opioid receptor (P33534 whole entry): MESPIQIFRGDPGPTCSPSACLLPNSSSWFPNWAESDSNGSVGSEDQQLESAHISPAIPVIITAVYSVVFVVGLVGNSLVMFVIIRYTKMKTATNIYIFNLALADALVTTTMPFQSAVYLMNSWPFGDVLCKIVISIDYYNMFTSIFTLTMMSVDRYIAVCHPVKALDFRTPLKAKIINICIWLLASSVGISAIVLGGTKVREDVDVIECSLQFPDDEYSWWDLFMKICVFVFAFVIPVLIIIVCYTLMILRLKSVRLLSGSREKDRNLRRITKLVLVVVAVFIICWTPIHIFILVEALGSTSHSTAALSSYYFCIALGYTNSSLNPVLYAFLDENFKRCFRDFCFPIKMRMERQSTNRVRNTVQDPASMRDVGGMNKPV

Turning to `C=CCN1CC[C@]23c4c5ccc(O)c4O[C@H]2C(=O)CC[C@@]3(O)[C@H]1C5`, in the experiment on Mus musculus [1], the outcome was Active. The result in the experiment on Mus musculus [2] was inactive.
Take `CO[C@@]12CC[C@@]3(C[C@@H]1[C@](C)(O)C(C)(C)C)[C@H]1Cc4ccc(O)c5c4[C@@]3(CCN1CC1CC1)[C@H]2O5`: the result in experiment [3] was inactive. Moreover, the Intrinsic activity entry in [4] was “inactive”.
Regarding `COc1ccc(C[C@H]2NC[C@H](O)[C@H]2OC(C)=O)cc1`, the result in experiment [5] and in experiment [6] was Active.
On to `N=C(N)Nc1ccc2[nH]c3c(c2c1)C[C@@]1(O)[C@H]2Cc4ccc(O)c5c4[C@@]1(CCN2CC1CC1)[C@H]3O5`, for which the result in experiment [7] was inactive. Further, the result in the experiment on Mus musculus [8] was Active.
Take `Oc1c2ccccc2c2c3c(cccc13)N=N2`: in the experiment on Mus musculus [9], the result was inactive.
On to `CC(C)C[C@H](NC(=O)[C@H](Cc1ccccc1)NC(=O)CNC(=O)CNC(=O)[C@@H](N)Cc1ccc(O)cc1)C(=O)N[C@@H](CCCNC(=N)N)C(=O)N[C@@H](CCCNC(=N)N)C(=O)N[C@@H](CCC(N)=O)C(=O)N[C@@H](Cc1ccccc1)C(=O)N[C@@H](CCCCN)C(=O)N[C@H](C(=O)N[C@H](C(=O)N[C@H](C(=O)O)[C@@H](C)O)C(C)C)C(C)C` [DYNORPHIN B], for which the EC50 (as a rule, the midpoint of the concentration-response curve) in experiment [3] came to 87 nM. This compound also came in with an Intrinsic activity in experiment [4] of 0.61.
On to `CC(C)[C@@H](CN1CC[C@@](C)(c2cccc(O)c2)[C@@H](C)C1)NC(=O)[C@H]1Cc2ccc(O)cc2CN1` [JDTIC], for which the result in [7] was inactive. Besides, the EC50 in experiment [3] stood at 5 nM. The outcome with Mus musculus [10] was Active. The same compound yielded an Intrinsic activity in experiment [4] of 0.57.
Take `Oc1ccc2c3c1O[C@H]1c4[nH]c5c(c4C[C@@]4(O)[C@@H](C2)N(CC2CC2)CC[C@]314)C[C@@]1(O)[C@H]2Cc3ccc(O)c4c3[C@@]1(CCN2CC1CC1)[C@H]5O4` [NORBINALTORPHIMINE]: the result (in [7]; in experiment [11]; with Mus musculus [15]) was inactive. The EC50 in [3] was 158 nM. Besides, the outcome in the experiment on Mus musculus [12], with Mus musculus [13], with Mus musculus [8] and in the experiment with Mus musculus [14] was Active. This compound yielded an Intrinsic activity in [4] of 0.84. In addition, the dissociation constant (Kd) (as a rule, the concentration at which binding is half-saturated) in experiment [16] was determined as 1.65 nM.
